High-throughput results: PubChem, several laboratories
An excerpt weighted towards active compounds, which were near 5.2% of everything screened.
NS3 helicase inh – blocks Hepatitis C virus NS3 helicase unwinding; NS3 helicase DNA unwinding, Cy5 molecular beacon fluorescence; inhibition, % at 10.9 µM; 290,000 tested, 0.56% active; AID 1800;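 active = inhibition above the mean of all tested compounds plus 3 SD, set per campaign, cut at about 35% in these data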;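 note: 0% = DMSO wells and 100% = thioflavine S control wells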
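Compound dosing – single dose, 10.9 µM nominal final, DMSO 0.8% final · System – NS3 helicase fragment of HCV · Buffer or medium – MOPS pH 6.5, MgCl2, DTT, Tween20, BSA · Signal – Cy5 beacon fluorescence read at start and 1 h · Also added – annealed dual-labelled DNA beacon duplex, ATP-started · Schedule – 1 h at 25 °C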
ALR inh – inhibitors of human sulfhydryl oxidase ALR | P55789 | purified ALR, DTT oxidation, H2O2 HRP-luminol luminescence | inhibition, % (test concentration not listed) | 290,000 tested, 3.8% active | AID 485317;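 active = mean replicate inhibition above about 79%, with every replicate also reaching it, limit read from the data; inconclusive = only one of the two criteria met; inactive = mean below limit and not every replicate reaching it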
Target sequence (P55789 whole entry, looked up): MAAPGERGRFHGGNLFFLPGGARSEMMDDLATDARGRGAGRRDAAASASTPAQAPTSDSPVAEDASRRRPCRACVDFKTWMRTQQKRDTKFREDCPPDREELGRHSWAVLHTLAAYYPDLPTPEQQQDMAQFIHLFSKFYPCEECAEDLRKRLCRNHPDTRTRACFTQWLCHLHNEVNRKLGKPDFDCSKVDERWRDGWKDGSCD
ZTA DNA inh – ZTA (EBV) inhibition in EBNA-1 counter-screen; P03206; ZTA-DNA binding, fluorescence polarization; inhibition, % at 11 µM; 320,000 tested, 0.15% active; in the data active = inhibition above about 33%
Target sequence (P03206 whole entry, looked up): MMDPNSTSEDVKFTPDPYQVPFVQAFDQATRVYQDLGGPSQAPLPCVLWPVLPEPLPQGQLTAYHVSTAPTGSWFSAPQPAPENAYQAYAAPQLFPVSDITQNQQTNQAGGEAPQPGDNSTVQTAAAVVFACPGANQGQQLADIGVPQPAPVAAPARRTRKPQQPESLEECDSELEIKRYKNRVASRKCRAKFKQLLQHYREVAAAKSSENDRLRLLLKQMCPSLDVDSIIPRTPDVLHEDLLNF
EBNA-1 inhibitor – blocks EBNA-1 binding to DNA. EBNA-1 DNA binding, fluorescence polarization. inhibition, % at 14.8 µM. 300,000 tested, 0.34% active; in the data active = inhibition above about 28%
core dimer inh – HCV core protein dimerization inhibition. TR-FRET GST/Flag-core106 dimerization, 1536-well. inhibition, % at 5 µM. 300,000 tested, 0.33% active. AID 1899;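 active = inhibition above the mean of all tested compounds plus 3 SD, set per screening campaign, cut at about 45% in these data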
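Assay system – GST-tagged and Flag-tagged HCV core protein residues 1-106 · Quantity – core106 proteins, GST 13.5 nM and Flag 17 nM · Benchmarks – unlabelled core106 and no-GST-core106 wells · Read-out basis – percent inhibition of core106 dimerization signal · Detection – time-resolved FRET, ex 340 nm, em 617 and 671 nm · Schedule – 4 h at 22.5 °C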
M18AAP inhibitor – blocks P. falciparum M18 aspartyl aminopeptidase | inhibition, % at 7.35 µM | 290,000 tested, 1.2% active | AID 1822 | recombinant PfM18AAP, H-Glu-NHMec fluorogenic cleavage;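 active = inhibition above the campaign mean inhibition over all tested compounds plus 3 SD, cut at about 28% in these data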;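 note: 0% = plate median of test compound wells and 100% = 2 mM ZnCl2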
The depositor's hits bear a star; ? = inconclusive; . = not tested or not shown.

SMILES	NS3 helicase inh	ALR inh	ZTA DNA inh	EBNA-1 inhibitor	core dimer inh	M18AAP inhibitor
CCN(CC)S(=O)(=O)c1ccc(OC)c(NC(=O)Cc2cccs2)c1	16.3	-9.7	-5.1	1.5	49.8*	-5.0
O=C(O)CCCC(=O)N1N=C(c2c(-c3ccccc3)c3cc(Cl)ccc3[nH]c2=O)CC1c1cccs1 (stereo not drawn)	25.4	86.5*	1.4	10.7	-0.5	-3.7
Cn1c(SCC(=O)Nc2sccc2C#N)nnc1C1CC1	.	14.7	.	.	.	.
CCCc1c(O)nc(SCCN(CC)CC)n(C(=O)c2ccccc2)c1=O	5.5	97.7*	-0.8	-3.6	-1.1	0.9
CN1CCN(/N=C/c2ccc(N(C)c3ccccc3)cc2)CC1	-5.4	99.1*	4.6	-4.9	-6.0	-5.2
CN1CCN(C(=O)c2cc3ccccc3cc2O)CC1	.	-19.4	4.9	.	.	.
CCCC1(CCC)NC(=O)N(CC(=O)N2CCc3ccccc32)C1=O	.	3.7	.	.	.	.
O=C(c1cccc2ccccc12)C1CCCN(C(=O)CCN2CCCO2)C1 (stereo not drawn)	-2.2	-50.2	8.7	9.3	0.6	0.3
CN(CCO)c1ccc(C=NNc2ccc([N+](=O)[O-])cc2S(=O)(=O)Nc2ccccc2C(=O)O)cc1	.	99.0*	.	.	.	.
CCOc1ccccc1N(CC(=O)NCc1ccco1)C(=O)CCC(=O)Nc1nccs1	7.8	1.3	-12.9	1.6	5.2	2.3
CSc1nnc(C(C)(C)C)c(=O)n1/N=C/c1ccccc1	-9.3	-15.4	-1.6	0.2	5.1	-3.1
O=C(NCC(c1ccco1)N1CCc2ccccc21)c1c(F)cccc1F (stereo not drawn)	.	28.5	3.1	4.3	-4.1	.
Cn1cccc1C(=O)Nc1ccc(N2CCOCC2)cc1	.	96.8*	.	.	.	.
CNC(=S)NNc1nncc2ccccc12	2.8	106.1*	-9.5	4.3	-7.8	30.1*
Cc1cc(C)n2nc(SC(C)C(=O)N3CC(C)OC(C)C3)nc2n1 (stereo not drawn)	.	-5.3	.	.	.	.
CN(CC(=O)O/N=C(\N)c1ccc([N+](=O)[O-])cc1)S(=O)(=O)c1ccc2ccccc2c1	2.4	-15.3	-16.2	0.4	2.2	8.7
CCOC(=O)/C(=N\Nc1ccc(OC)cc1)c1csc(Nc2ccccc2)n1	7.3	-25.5	-9.2	-7.7	1.6	11.2
Nc1nc(C2CC2)c(Sc2sc(N)nc2C2CC2)s1	-22.4	99.0*	-9.8	3.9	-9.7	-2.2
Cc1nnc(SCC(=O)Nc2cc(Cl)ccc2Cl)n1CC1CCCO1 (stereo not drawn)	1.2	22.2	1.7	7.7	1.5	-4.6
Cc1cccc(-c2n[nH]c(=S)n2/N=C/C=C/c2ccco2)c1	29.4	97.2*	0.1	6.2	12.6	11.5
CN1C(=O)NC(c2ccc(O)cc2)C2=C1CN(c1ccc(O)cc1)C2=O (stereo not drawn)	9.7	98.7*	12.3	9.4	0.0	-11.5
NC(=O)NS(=O)(=O)Oc1ccccc1	20.1	9.7	-10.3	19.7	12.5	8.3
CCN(C(=O)COC(=O)/C=C/c1ccco1)C1CCCCC1	.	45.4	.	.	.	.
Nc1ccc2nc(NC(=O)C3CCCCC3)sc2c1	-2.7	98.8*	0.4	5.9	-3.6	-0.1
COc1ccc(C2C(C(=O)c3ccc(C)o3)=C(O)C(=O)N2Cc2cccnc2)cc1 (stereo not drawn)	5.9	7.2	-2.0	3.4	-0.2	20.1
SMILES	NS3 helicase inh	ALR inh	ZTA DNA inh	EBNA-1 inhibitor	core dimer inh	M18AAP inhibitor
COc1ccccc1NC(=O)CSC1=NC(=O)C(NC(C)=O)C(=O)N1 (stereo not drawn)	-0.7	.	10.9	10.3	-4.2	-7.7
COC(=O)C1(CC2CC(c3ccc(Cl)cc3)=NO2)CCN(C(=O)OC(C)(C)C)CC1 (stereo not drawn)	.	.	12.8	-0.6	-7.2	.
COc1cc(/C=C(\C#N)C(=O)NCC2CCCO2)ccc1OCC(N)=O (stereo not drawn)	-9.4	94.6*	15.7	-4.2	2.1	-8.6
CN(CC(=O)Nc1ccc(N2CCOCC2)cc1)C(=O)CCNC(=O)c1ccc(Br)cc1	.	96.4*	2.2	-19.2	1.3	.
CN(C)S(=O)(=O)c1ccc(C(=O)N2CCN=C2SCc2ccccc2)cc1	0.5	-12.1	9.3	2.7	4.3	2.8
CC(C)(C)c1ccc(/C([O-])=C(/C(=S)NCc2ccco2)[n+]2ccccc2)cc1	14.2	-2.8	-7.0	17.4	53.2*	5.1
CC1(C)Nc2ccc(O)cc2-c2c1ssc2=S	28.1	99.0*	-0.4	-0.5	-0.7	15.2
CCNc1ccccc(C(=O)/C=C/c2ccc3c(c2)OCO3)c1=O	15.9	41.2	15.1	-20.7	50.2*	11.2
COc1ccc(-c2nc(CS(=O)(=O)CC(=O)NCCCN3CCN(C)CC3)c(C)o2)cc1	-3.8	98.9*	4.4	2.1	-6.6	-10.9
COc1ccc(/C=C2\SC(=S)N(C(C)C(=O)NC3C=CS(=O)(=O)C3)C2=O)cc1 (stereo not drawn)	10.1	98.2*	6.4	-1.5	12.2	18.2
OCCCNCc1ccc(N(c2ccccc2)c2ccccc2)cc1	-55.1	99.2*	-1.4	-3.5	-5.8	3.5
Cc1ccc(NC(=O)c2ccc(=O)[nH]n2)cc1S(=O)(=O)Nc1ccccc1Cl	.	0.2	-1.0	.	.	.
CS(=O)(=O)c1ccc(N)c(SSc2cc(S(C)(=O)=O)ccc2N)c1	.	98.7*	-11.8	3.3	-31.3	.
Nc1ccccc1Nc1cc(-c2ccccc2)nn1-c1ccccc1	-0.8	6.0	22.3	3.8	-9.0	5.3
CC(C)(C)c1ccc(/C=N/N2C(=O)CSC2=S)cc1	14.9	-9.9	-11.9	3.0	13.9	30.8*
CC1Cc2nc(SCC(=O)Nc3ccc4c(c3)OCCO4)n(C)c(=O)c2S1 (stereo not drawn)	-4.2	94.4*	-9.3	-4.1	20.6	1.9
CCOC(=O)C1=C(N)Oc2cc(O)ccc2C1c1ccccc1 (stereo not drawn)	12.7	-4.3	-9.9	-6.9	-4.8	-3.2
CN(C)c1ccc(/C=C/C(=O)c2ccc3c(c2)OCO3)cc1	.	98.9*	11.3	.	.	.
CN(C)CCCn1c(SCC(=O)Nc2nc(-c3cccc(Br)c3)cs2)nc2ccccc2c1=O	-67.4	99.2*	27.0	7.8	-3.7	-0.3
CCC1=C([N+](=O)[O-])C(c2ccc3c(c2)OCO3)NC(=O)N1 (stereo not drawn)	5.0	-1.9	4.8	1.5	-6.7	7.7
COc1ccc(N(C)S(=O)(=O)c2cccc(C(=O)NC3CCC(C)CC3)c2)cc1 (stereo not drawn)	-11.8	2.2	-2.1	-10.0	9.7	-11.1
CCc1ccc(NC(=O)/C(C#N)=C\c2ccc(OC)c(C(=O)O)c2)cc1	3.0	98.7*	7.2	-4.2	10.4	3.7
O=C(CN1C(=O)C2CC=CCC2C1=O)Nc1nc2ccc(F)cc2s1 (stereo not drawn)	-0.5	98.3*	12.7	-15.3	5.9	3.4
Cc1cc(Br)ccc1NC(=O)CNC(=O)CNc1cccc([N+](=O)[O-])c1	.	-3.4	-3.7	.	.	.
Cc1c(O)ccc2c(CN(C)Cc3ccccc3)cc(=O)oc12	3.0	85.8*	10.3	-1.3	1.4	0.9
COc1cccc(/C=N/Nc2nc3ccccc3n3cnnc23)c1	-5.1	2.2	-1.4	-1.4	-5.3	17.8
CCC1C(=O)N=C(SCC(=O)Nc2ccccc2)NC1=O (stereo not drawn)	-1.2	99.3*	2.2	6.3	1.7	0.3
